Experiment [1] concerns Canis familiaris. The experiment can be described thus: Percent change in left ventricle contractile force in anesthetized dogs after intravenous administration at 0.03 mg/kg. The experiment is classed as functional, Canis lupus familiaris, Heart left ventricle.
Experiment [2] is described as follows: Inhibition of crude cGMP phosphodiesterase from canine thoracic aorta (NR = no effect at 100 uM). The experiment is classed as tissue-based, Canis lupus familiaris. Put shortly:
(§1)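 Crude homogenates: cAMP PDE from canine cardiac tissue, cGMP PDE from canine thoracic aorta. Value is drug concentration (μM) giving 50% inhibition. Mean of at least three determinations, ranges within ±10%.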

Experiment [3] concerns Canis familiaris. The experiment can be described thus: Percent change in mean arterial blood pressure after intravenous administration in anesthetized dogs at 0.03 mg/kg (NC<10%). Particulars: Canis lupus familiaris. The experiment is classed as functional, organism-based. On the set-up: dose 0.03 mg/kg.
The test system of experiment [4] is Canis familiaris. The experiment can be described thus: Percent change in left ventricle contractile force in anesthetized dogs after intravenous administration at 0.1 mg/kg. The experiment is classed as functional, Canis lupus familiaris, Heart left ventricle.
In experiment [5] the test system is Canis familiaris. The experiment can be described thus: Percent change in mean arterial blood pressure after intravenous administration in anesthetized dogs at 0.1 mg/kg. In kind it is functional, Canis lupus familiaris.
Experiment [6] in a line: In vitro increase in contractile force in ferret papillary muscle strips. The experiment is classed as functional, Mustela putorius furo, Muscle tissue. The procedure, abridged: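 Ferret papillary muscle; value is drug concentration (μM) giving a 20% rise in contractile force. Mean of at least two determinations, ranges within ±10%. Inotropic effect also tested with 1 μM propranolol co-administered. NR means not reached at 100 μM.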

The test system of experiment [7] is Canis familiaris. The experiment can be described thus: Percent change in heart rate after intravenous administration in anesthetized dogs at 0.1 mg/kg. In kind it is functional, Canis lupus familiaris.
Experiment [8] in a line: Inhibition of crude cAMP phosphodiesterase from canine […]. On the set-up: species or system Canis lupus familiaris. Put shortly: as §1
For experiment [9], the system named is Canis familiaris. Description: Percent change in heart rate after intravenous administration in anesthetized dogs at 0.3 mg/kg. In kind it is functional, Canis lupus familiaris.
Experiment [10] is filed under the species Canis familiaris. Description: In vitro vascular relaxation in canine coronary arteries precontracted with prostaglandin F2alpha. The experiment is classed as functional. As to conditions: Canis lupus familiaris. Put shortly:
(§2)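 Isolated vessels in warm PSS. Arteries constricted with prostaglandin F2α, veins with phenylephrine. Cumulative drug challenges, each added after relaxation plateaued. Delta force is expressed as % of agonist actual force (total minus basal) and as % of maximal relaxation. EC50 is found by linear interpolation between the points bracketing 50% relaxation. Afterwards tissues were rinsed every 10 min, reconstricted, and challenged with acetylcholine (arteries) or thrombin (veins).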

The species named for experiment [11] is Canis familiaris. Description: In vitro vascular relaxation in canine mesenteric veins precontracted with phenylephrine. The experiment is classed as functional. Particulars: Canis lupus familiaris, Mesenteric vein. Put shortly:
as §2

Experiment [12] deals with Canis familiaris. Description: Percent change in heart rate in anesthetized dogs after intravenous administration at 0.03 mg/kg. In kind it is functional, Canis lupus familiaris.
Experiment [13] deals with Canis familiaris. Description: Percent change in left ventricle contractile force in anesthetized dogs after intravenous administration at 0.3 mg/kg. In kind it is functional, Canis lupus familiaris, Heart left ventricle.
The subject of experiment [14] is Canis familiaris. Description: Percent change in mean arterial blood pressure after intravenous administration in anesthetized dogs at 0.3 mg/kg. The experiment is classed as functional, Canis lupus familiaris.
Experiment [15] is described as follows: Inhibition of crude cGMP phosphodiesterase from canine thoracic aorta. The experiment is classed as tissue-based, Canis lupus familiaris. The procedure, abridged:
as §1

The subject of experiment [16] is Canis familiaris. The experiment can be described thus: Percent change in mean arterial blood pressure after intravenous administration in anesthetized dogs at 1.0 mg/kg (NC<10%). As to conditions: Canis lupus familiaris. The experiment is classed as functional, organism-based. Set-up: dose 1 mg/kg.
In experiment [17] the test system is Canis familiaris. Description: Percent change in mean arterial blood pressure after intravenous administration in anesthetized dogs at 3.0 mg/kg. In kind it is functional, Canis lupus familiaris.
Experiment [18] has as its system Canis familiaris. The experiment can be described thus: Percent change in left ventricle contractile force in anesthetized dogs after intravenous administration at 3.0 mg/kg. In kind it is functional, Canis lupus familiaris, Heart left ventricle.
In experiment [19] the test system is Canis familiaris. Description: Percent change in heart rate after intravenous administration in anesthetized dogs at 1.0 mg/kg (NC<10%). The experiment is classed as functional, organism-based. On the set-up: dose 1 mg/kg. Particulars: Canis lupus familiaris.
Experiment [20] deals with Canis familiaris. The experiment can be described thus: Percent change in left ventricle contractile force in anesthetized dogs after intravenous administration at 1.0 mg/kg. In kind it is functional, Canis lupus familiaris, Heart left ventricle.
Experiment [21] deals with Canis familiaris. Description: Percent change in heart rate after intravenous administration in anesthetized dogs at 0.3 mg/kg (NC<10%). The experiment is classed as functional, organism-based. Set-up: dose 0.3 mg/kg. As to conditions: Canis lupus familiaris.
In experiment [22] the test system is Canis familiaris. Description: Percent change in heart rate after intravenous administration in anesthetized dogs at 3.0 mg/kg. In kind it is functional, Canis lupus familiaris.
In experiment [23] the test system is Canis familiaris. The experiment can be described thus: Percent change in left ventricle contractile force in anesthetized dogs after intravenous administration at 0.3 mg/kg (NC <10%). The experiment is classed as functional, organism-based. On the set-up: dose 0.3 mg/kg. As to conditions: Canis lupus familiaris, Heart left ventricle.
In experiment [24] the test system is Canis familiaris. Description: Percent change in mean arterial blood pressure after intravenous administration in anesthetized dogs at 0.3 mg/kg (NC<10%). The experiment is classed as functional, organism-based. Set-up: dose 0.3 mg/kg. Particulars: Canis lupus familiaris.
The subject of experiment [25] is Canis familiaris. Description: Percent change in heart rate after intravenous administration in anesthetized dogs at 1.0 mg/kg. The experiment is classed as functional, Canis lupus familiaris.
Experiment [26] in a line: Inhibition of crude cAMP phosphodiesterase from canine […] (NR = no effect at 100 uM). Set-up: species or system Canis lupus familiaris. Put shortly:
as §1

The results in this text go back to ChEMBL document CHEMBL1125195, “Novel compounds possessing potent cAMP and cGMP phosphodiesterase inhibitory activity. Synthesis and cardiovascular effects of a series of imidazo[1,2-a]quinoxalinones and imidazo[1,5-a]quinoxalinones and their aza analogues” (J Med Chem, 1991).

Turning to `Cc1[nH]c(=O)c(C#N)cc1-c1ccncc1` [MILRINONE], the Delta is 31% in experiment [1]; below 10% change from control in experiment [3]; 58% in [4]; -15% in experiment [5]; 20% in experiment [7]; 34% in [9]. The Delta was 12% in [12], 82% in experiment [13] and -33% in experiment [14]. Further, the IC50 (as a rule, the concentration at which inhibition is half-maximal) in experiment [2] was “Not reached”; in [8] it was 6 µM. Moreover, the CFC20 in [6] stood at 0.5 µM. Further, the half-maximal effective concentration (EC50) (as a rule, the midpoint of the concentration-response curve) in [10] is 1.6 µM; in experiment [11], 0.7 µM.
On to `Cc1cn2c(n1)c(O)nc1ccccc12`, for which the CFC20 in [6] stood at 11 µM. Besides, the IC50 in experiment [8] came to 42 µM; in experiment [15], 36 µM. The half-maximal effective concentration (EC50) in [10] came to 5.1 µM; in experiment [11], 0.4 µM.
On to `CCc1nc(C)c2c(O)nc3ccc(-n4ccnc4)cc3n12`, for which, in experiment [6], the CFC20 came to 0.6 µM. Besides, the IC50 in experiment [8] came out at 2 µM; in experiment [15], 4 µM. Besides, the concentration giving a half-maximal response (EC50) in experiment [10] worked out at 1.7 µM; in [11], 0.4 µM.
`Cc1ncc2c(O)nc3ccccc3n12` returned a CFC20 in experiment [6] of 2.1 µM. For the same compound, the values for the IC50 in [8] and in experiment [15] were 16 µM and 27 µM, respectively. In addition, the concentration giving a half-maximal response (EC50) is 49 µM in experiment [10] and 2.8 µM in [11].
Turning to `Oc1nc2cccnc2n2ccnc12`, the Delta is below 10% change from control in experiment [16]; -40% in experiment [17]; 81% in [18]; below 10% change from control in experiment [19]; 42% in experiment [20]; below 10% change from control in [21]. The Delta was 24% in [22], below 10% change from control in experiment [23] and below 10% change from control in experiment [24]. The CFC20 in [6] was 2.2 µM. The IC50 was found to be 44 µM in experiment [8] and 27 µM in experiment [15]. Besides, the EC50 in experiment [10] is 11 µM; in [11] it was 10 µM.
With `Cc1nccn1-c1ccc2nc(O)c3cnc(C)n3c2n1`, the CFC20 in experiment [6] was determined as 0.4 µM. For the same compound, the values for the 50% inhibitory concentration (IC50) in [8] and in experiment [15] were 1 µM and 3 µM, respectively. The figures for the EC50 in experiment [10] and in experiment [11] were 24 µM and 2 µM, respectively.
Consider `Oc1nc2ccccc2n2ccnc12`, for which, in [6], the CFC20 was determined as 10 µM. The concentration for half-maximal inhibition (IC50) in [8] is 49 µM; in experiment [15], 44 µM.
For the compound `CCc1nc(C)c2c(O)nc3ccccc3n12`, the Delta in [16] was below 10% change from control; in [25], 42%; in [17], -40%; in experiment [18], 135%; in [20], 85%; in experiment [22], 65%. Moreover, the figures for the Delta in experiment [9], in experiment [24] and in [13] were 22%, below 10% change from control and 39%, respectively. In experiment [6], this compound showed a CFC20 of 0.2 µM. In addition, the results for the IC50 in experiment [8] and in experiment [15] were 2 µM and 0.4 µM, respectively. For the same compound, the concentration for a half-maximal effect (EC50) in experiment [10] turned out to be 1.7 µM; in experiment [11] it was 0.8 µM.
In the case of `Cc1nccn1-c1ccc2nc(O)c3cnc(C)n3c2c1`, the CFC20 in [6] came to 1.2 µM. Further, the IC50 in experiment [8] turned out to be 6 µM; in [15], 24 µM. Also, the concentration giving a half-maximal response (EC50) was found to be 5.5 µM in [10] and 1.1 µM in experiment [11].
In the case of `CCc1nccn1-c1ncnc2c1nc(O)c1cnc(CC)n12`, the EC50 in [10] is 59 µM; in experiment [11], 23 µM. In addition, the IC50 in [15] is 14 µM; in experiment [26], “Not reached”.
The compound `Cc1ncc2c(O)nc3ccc(-n4ccnc4)cc3n12` returned a CFC20 in experiment [6] of 2 µM. The values for the concentration for half-maximal inhibition (IC50) in experiment [8] and in experiment [15] were 8 µM and 19 µM, respectively. Moreover, the EC50 in experiment [10] turned out to be 30 µM; in experiment [11] it was 2.8 µM.
